The test system of assay [1] is Jurkat. The experiment in a line: Induction of apoptosis in human Jurkat cells assessed as increase in late apoptotic cells after 48 hrs by FITC-conjugated annexin V and propidium iodide staining-based flow cytometry. It counts as functional, cell-based. Summed up: (§1)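 Jurkat cells exposed for 24 and 48 h, over a range of 1.25–100 µM, then co-stained with Annexin-V-FITC and propidium iodide. Read by flow cytometry, excitation 488 nm, emission 525 and 585 nm. Quadrants scored as A+/PI− (early apoptotic) and A+/PI+ (late apoptotic), compared with untreated cells. Mean ± SEM of three independent experiments.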
(Flow cytometry measures light scatter and fluorescence of single cells or particles in a stream.)

Assay [2] in a line: Cytotoxicity against human SEM cells after 72 hrs by MTT assay. It counts as functional, cell-based. (Tetrazolium dyes change colour on reduction, which living cells bring about.)
Assay [3] has as its system Jurkat. The experiment in a line: Induction of apoptosis in human Jurkat cells assessed as DNA fragmentation at 12.5 to 50 uM after 48 hrs by agarose gel electrophoresis. It counts as functional, cell-based. Summed up: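 Genomic DNA taken from treated Jurkat cells by salting out after 48 h. 1 µg run on 1.5% agarose in TAE at 50 V for 6 h. Gel stained with ethidium bromide and imaged under UV light.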

The test system of a further assay is A549. Put plainly: Cytotoxicity against human A549 cells after 72 hrs by MTT assay. It counts as functional, cell-based. The settings on record: A549, 72 h.
The test system of assay [4] is PBL. Put plainly: Cytotoxicity against PHA-stimulated human PBL after 72 hrs by MTT assay. The format is cell-based. Summed up:
(§2)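 PBL from healthy donors separated on a density gradient, washed, held at 1.0×10^6 cells/mL in RPMI-1640 with 10% FCS overnight. Non-adherent cells resuspended at 5×10^5 cells/mL. Stimulated cultures received 2.5 µg/mL PHA; resting cultures had none. Compound at several concentrations for 72 h, viability by MTT, IC50 taken. Mean ± SEM of three experiments.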

The test system of assay [5] is PBL. The experiment in a line: Cytotoxicity against human PBL after 72 hrs by MTT assay. It counts as cell-based. Summed up:
as §2

For assay [6], the system named is Jurkat. The experiment in a line: Cell cycle arrest in human Jurkat cells assessed as decrease in G1 phase phase after 48 hrs using propidium iodide staining by flow cytometry. It counts as functional, cell-based. In short, it runs like this:
(§3)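 Exponentially growing Jurkat cells, 2.5×10^5, exposed to 1.25–100 µM for 48 h. Cells fixed in ice-cold 70% ethanol, lysed in buffer with RNase A and 0.1% Triton X-100, stained with propidium iodide. Cell-cycle phases read by flow cytometry. Mean ± SEM of three independent experiments; two-sided Student's t test against control.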

The nature of assay [7]: Cytotoxicity against human RS4:11 cells after 72 hrs by MTT assay. The format is functional, cell-based. Particulars: RS4-11, 72 h.
The subject of another assay is HeLa. Put plainly: Cytotoxicity against human HeLa cells after 72 hrs by MTT assay. The format is functional, cell-based.
Assay [8] has as its system Jurkat. The experiment in a line: Cytotoxicity against human Jurkat cells assessed as cell viability at 25 uM after 48 hrs by MTT assay in presence of 100 uM pan-caspase inhibitor z-VAD. The format is functional. In short, it runs like this: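 Jurkat cells exposed to compound for 48 h with or without 100 µM of the pan-caspase inhibitor z-VAD.fmk. Percent viability read by MTT. Mean ± SEM.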

Assay [9] concerns Jurkat. The experiment in a line: Cytotoxicity against human Jurkat cells after 72 hrs by MTT assay. It counts as functional, cell-based.
A further assay relates to K562. Put plainly: Cytotoxicity against human K562 cells after 72 hrs by MTT assay. The format is functional, cell-based. The settings on record: K562, 72 h.
The test system of the next assay is HL-60. The experiment in a line: Cytotoxicity against human HL60 cells after 72 hrs by MTT assay. The format is functional, cell-based. The settings on record: HL-60, 72 h.
The subject of assay [10] is Jurkat. Put plainly: Induction of apoptosis in human Jurkat cells assessed as increase in early apoptotic cells after 24 hrs by FITC-conjugated annexin V and propidium iodide staining-based flow cytometry. It counts as functional, cell-based. Summed up: as §1
In assay [11] the test system is Jurkat. The experiment in a line: Cell cycle arrest in human Jurkat cells assessed as decrease in S phase phase after 48 hrs using propidium iodide staining by flow cytometry. The format is functional, cell-based. In short, it runs like this: as §3
In assay [12] the test system is Jurkat. Put plainly: Cell cycle arrest in human Jurkat cells assessed as accumulation at G2/M phase after 48 hrs using propidium iodide staining by flow cytometry. The format is functional, cell-based. In short, it runs like this: as §3

Structures are written as SMILES. Active and inactive are the calls of the source. The calls are words filed in the database; no cut-off is given here.

In the case of `C/C=C(/C)C(=O)O[C@H]1CC(C)=C[C@@H](OC(=O)/C(C)=C\C)[C@@]2(C)CC[C@@](O)(C(C)C)[C@H]12`, the result in the assay on Jurkat [1], in the assay on Jurkat [3], with Jurkat [6] and with Jurkat [11] was Active. For the same molecule, the IC50 – broadly, the midpoint of a concentration-inhibition curve – turned out to be 2.4 µM in [2]; 2.8 µM in the assay with A549; 13.7 µM in the assay on PBL [4]; 22.6 µM with PBL [5]; 1.7 µM in assay [7]; 4.4 µM in the assay with HeLa. Further, the half-maximal inhibitory concentration (IC50) amounted to 7.7 µM in the assay with Jurkat [9], 26.5 µM in the assay on K562 and 2.6 µM in the assay with HL-60. Further, the values for the Activity with Jurkat [8], in the assay with Jurkat [10] and in the assay on Jurkat [12] were 19%, “Dose-dependent effect” and “Dose-dependent effect”, respectively.

These data come from ChEMBL document CHEMBL1833801, “Natural daucane sesquiterpenes with antiproliferative and proapoptotic activity against human tumor cells” (Bioorg Med Chem, 2011).
